According to ChEMBL document CHEMBL4270630:

Tests used:
Influenza A virus [1] = assay: Antiviral activity against Influenza A virus A/PR/8/34(H1N1) infected in MDCK cells assessed as reduction in virus-induced cytopathic effect after 3 days by microscopic method; type: functional, organism-based, A/Puerto Rico/8/1934(H1N1); settings: Influenza A virus, A/Puerto Rico/8/1934(H1N1), MDCK, 72 h
Summary of the method: (§1)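 Semi-confluent MDCK cells were infected at an MOI of 0.0004 PFU/cell in Ultra-MDCK infection medium with 2 μg/mL TPCK-trypsin, together with compounds. After 3 days at 35 °C, CPE was scored by microscopy and confirmed by MTS formazan viability. EC50 is the concentration giving 50% inhibition of virus-induced CPE. Values are means of two to five independent tests.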

Influenza A virus [2] = assay: Antiviral activity against Influenza A virus A/PR/8/34(H1N1) infected in MDCK cells after 3 days by MTS assay; type: functional, organism-based, A/Puerto Rico/8/1934(H1N1); settings: Influenza A virus, A/Puerto Rico/8/1934(H1N1), MDCK, 72 h; summary of the method: as §1
Influenza A virus [3] = assay: Antiviral activity against Influenza A virus A/Virginia/ATCC3/2009(H1N1pdm) infected in MDCK cells assessed as reduction in virus-induced cytopathic effect after 3 days by microscopic method; type: functional, organism-based, Influenza A virus (A/Virginia/03/2009(H1N1)); settings: 72 h; summary of the method: as §1
Influenza A virus [4] = assay: Antiviral activity against Influenza A virus A/Virginia/ATCC3/2009(H1N1pdm) infected in MDCK cells after 3 days by MTS assay; type: functional, organism-based, Influenza A virus (A/Virginia/03/2009(H1N1)); settings: 72 h; summary of the method: as §1
H3N2 subtype [5] = assay: Antiviral activity against Influenza A virus A/HK/7/87(H3N2) infected in MDCK cells assessed as reduction in virus-induced cytopathic effect after 3 days by microscopic method; type: functional, organism-based; settings: A/Hong Kong/7/1987(H3N2), 72 h; summary of the method: as §1
H3N2 subtype [6] = assay: Antiviral activity against Influenza A virus A/HK/7/87(H3N2) infected in MDCK cells after 3 days by MTS assay; type: functional, organism-based; settings: A/Hong Kong/7/1987(H3N2), 72 h; summary of the method: as §1
Influenza B virus [7] = assay: Antiviral activity against Influenza B virus B/Ned/537/05 infected in MDCK cells assessed as reduction in virus-induced cytopathic effect after 3 days by microscopic method; type: functional, organism-based; settings: B/Ned/537/05, MDCK, 72 h
Summary of the method: (§2)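 Semi-confluent MDCK cells were infected at an MOI of 0.0004 PFU/cell in Ultra-MDCK infection medium with 2 μg/mL TPCK-trypsin, together with compounds. After 3 days at 35 °C, CPE was scored by microscopy and confirmed by MTS formazan viability. Values are means of two to five independent tests.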

Influenza B virus [8] = assay: Antiviral activity against Influenza B virus B/Ned/537/05 infected in MDCK cells after 3 days by MTS assay; type: functional, organism-based; settings: B/Ned/537/05, MDCK, 72 h; summary of the method: as §2
MDCK = assay: Cytotoxicity against MDCK cells assessed as reduction in cell viability after 3 days by MTS assay; type: cell-based, Canis lupus familiaris; settings: dog, mdck, 72 h
[9] = Cytotoxicity against MDCK cells assessed as alteration in cell morphology after 3 days by microscopic method; type: cell-based, Canis lupus familiaris; settings: dog
Summary of the method: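 Mock-infected MDCK cells were treated with compounds in parallel with the antiviral assay, 3 days at 35 °C. MCC is the concentration causing minimal change in cell morphology by microscopy. CC50 is the 50% cytotoxic concentration by MTS formazan viability assay.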

Human coronavirus 229E [10] = assay: Antiviral activity against Human coronavirus 229E infected in HEL299 cells assessed as reduction in virus induced cytopathic effect after 5 days by microscopic method; type: functional, organism-based; settings: HEL 299, 120 h
Summary of the method: (§3)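 Confluent HEL 299 cells in medium with 2% FCS were exposed to HCoV-229E (100 CCID50/well) together with compounds and held for 5 days at 35 °C. EC50 (CPE reduction) and MCC (minimal morphology change) were determined by microscopy. SI is MCC/EC50.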

[11] = Cytotoxicity against HEL299 cells assessed as changes in cell morphology after 5 days by microscopic method; type: cell-based, HEL 299; settings: human; summary of the method: as §3
Human coronavirus 229E [12] = assay: Antiviral activity against Human coronavirus 229E infected in human A549 cells assessed as reduction in virus RNA level after 3 days by qRT-PCR method; type: functional; settings: A549, 72 h
Summary of the method: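 Confluent A549 cells were infected with HCoV-229E in 2% FCS medium with compounds present. The inoculum was removed at 1 h and compounds were kept on at 35 °C. Supernatants were harvested at day 3, lysed at 75 °C for 10 min, and viral genome copies counted by one-step qRT-PCR.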

[13] = Cytotoxicity against human A549 cells assessed as changes in cell morphology after 3 days by microscopic method; type: cell-based
Summary of the method: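 Mock-infected A549 cells were incubated with compounds for 3 days. MCC is the concentration causing minimal change in cell morphology by microscopy.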

Influenza B virus [14] = assay: Antiviral activity against Influenza B virus B/HK/05/72 infected in MDCK cells assessed as reduction in virus-induced cytopathic effect after 3 days by microscopic method; type: functional, organism-based; settings: B/Hong Kong/05/1972, MDCK, 72 h; summary of the method: as §1
Influenza B virus [15] = assay: Antiviral activity against Influenza B virus B/HK/05/72 infected in MDCK cells after 3 days by MTS assay; type: functional, organism-based; settings: B/Hong Kong/05/1972, MDCK, 72 h; summary of the method: as §1

SMILES | EC50 (Influenza A virus [1]) | EC50 (Influenza A virus [2]) | EC50 (Influenza A virus [3]) | EC50 (Influenza A virus [4]) | EC50 (H3N2 subtype [5]) | EC50 (H3N2 subtype [6]) | EC50 (Influenza B virus [7]) | EC50 (Influenza B virus [8]) | CC50 (MDCK) | MCC at 72 h [9] | EC50 (Human coronavirus 229E [10]) | MCC at 120 h [11] | EC90 (Human coronavirus 229E [12]) | EC99 (Human coronavirus 229E [12]) | MCC at 72 h [13] | EC50 (Influenza B virus [14]) | EC50 (Influenza B virus [15])
CCCCCCCCOCc1cn(CCOCCOCCOCCOCc2cn([C@H]3C(=O)N[C@@H]4Cc5ccc(c(Cl)c5)Oc5cc6cc(c5O)Oc5ccc(cc5Cl)[C@@H](O[C@@H]5O[C@H](CO)[C@@H](O)[C@H](O)[C@H]5NC(C)=O)[C@H]5NC(=O)[C@H](NC(O)[C@@H]6NC(=O)[C@@H](NC4=O)c4cc(O)cc(c4)Oc4cc3ccc4O)c3ccc(O)c(c3)-c3c(O)cc(O)cc3[C@H](C(=O)O)NC5=O)nn2)nn1 (stereo partly specified) | > 100 µM | > 100 µM | > 100 µM | > 100 µM | > 100 µM | > 100 µM | > 100 µM | > 100 µM | 19 µM | 20 µM | 8.9 µM | 100 µM | 23 µM | 30 µM | > 50 µM | – | –
CC(=O)N[C@H]1[C@H](O[C@@H]2c3ccc(c(Cl)c3)Oc3cc4cc(c3O)Oc3ccc(cc3Cl)C[C@H]3NC(=O)[C@H](NS(=O)(=O)c5ccc(-c6ccccc6)cc5)c5ccc(O)c(c5)Oc5cc(O)cc(c5)[C@H](NC3=O)C(=O)N[C@H]4C(O)N[C@H]3C(=O)N[C@H]2C(=O)N[C@@H](C(=O)O)c2cc(O)cc(O)c2-c2cc3ccc2O)O[C@H](CO)[C@@H](O)[C@@H]1O (stereo partly specified) | 1.8 µM | 1.7 µM | 2 µM | 2 µM | 1.5 µM | 1.6 µM | 1.8 µM | 2.4 µM | 15 µM | 11 µM | > 100 µM | 4 µM | – | – | – | – | –
CCCCCCCCCCCCSC1=C(SCCCCCCCCCCCC)C(=O)N(Cc2cn(C3C(=O)N[C@@H]4Cc5ccc(c(Cl)c5)Oc5cc6cc(c5O)Oc5ccc(cc5Cl)[C@@H](O[C@@H]5O[C@H](CO)[C@@H](O)[C@H](O)[C@H]5NC(C)=O)[C@H]5NC(=O)[C@H](NC(O)[C@@H]6NC(=O)[C@@H](NC4=O)c4cc(O)cc(c4)Oc4cc3ccc4O)c3ccc(O)c(c3)-c3c(O)cc(O)cc3[C@H](C(=O)O)NC5=O)nn2)C1=O (stereo partly specified) | > 100 µM | > 100 µM | > 100 µM | > 100 µM | > 100 µM | > 100 µM | – | – | 75 µM | 100 µM | – | – | – | – | – | > 100 µM | > 100 µM
CC(=O)Nc1ccc(S(=O)(=O)N[C@H]2C(=O)N[C@@H]3Cc4ccc(c(Cl)c4)Oc4cc5cc(c4O)Oc4ccc(cc4Cl)[C@@H](O[C@@H]4O[C@H](CO)[C@@H](O)[C@H](O)[C@H]4NC(C)=O)[C@H]4NC(=O)[C@H](NC(O)[C@@H]5NC(=O)[C@@H](NC3=O)c3cc(O)cc(c3)Oc3cc2ccc3O)c2ccc(O)c(c2)-c2c(O)cc(O)cc2[C@H](C(=O)O)NC4=O)cc1 (stereo partly specified) | > 100 µM | > 100 µM | > 100 µM | > 100 µM | > 100 µM | > 100 µM | > 100 µM | 47 µM | 60 µM | 100 µM | > 100 µM | ≥ 20 µM | – | – | – | – | –
O=C(N/C(=C\c1ccccc1)C(=O)N1CCC(O)(c2ccc(Br)cc2)CC1)c1ccccc1 | – | – | – | – | – | – | – | – | – | – | – | – | 11 µM | 15 µM | ≥ 50 µM | – | –
CCCSC1=C(SCCC)C(=O)N(Cc2cn(C3C(=O)N[C@@H]4Cc5ccc(c(Cl)c5)Oc5cc6cc(c5O)Oc5ccc(cc5Cl)[C@@H](O[C@@H]5O[C@H](CO)[C@@H](O)[C@H](O)[C@H]5NC(C)=O)[C@H]5NC(=O)[C@H](NC(O)[C@@H]6NC(=O)[C@@H](NC4=O)c4cc(O)cc(c4)Oc4cc3ccc4O)c3ccc(O)c(c3)-c3c(O)cc(O)cc3[C@H](C(=O)O)NC5=O)nn2)C1=O (stereo partly specified) | > 100 µM | > 100 µM | > 100 µM | > 100 µM | > 100 µM | > 100 µM | – | – | 22 µM | 20 µM | – | – | – | – | – | > 100 µM | > 100 µM
CCCSC1=C(SCCC)C(=O)N(CCOCCOCCOCCOCc2cn(C3C(=O)N[C@@H]4Cc5ccc(c(Cl)c5)Oc5cc6cc(c5O)Oc5ccc(cc5Cl)[C@@H](O[C@@H]5O[C@H](CO)[C@@H](O)[C@H](O)[C@H]5NC(C)=O)[C@H]5NC(=O)[C@H](NC(O)[C@@H]6NC(=O)[C@@H](NC4=O)c4cc(O)cc(c4)Oc4cc3ccc4O)c3ccc(O)c(c3)-c3c(O)cc(O)cc3[C@H](C(=O)O)NC5=O)nn2)C1=O (stereo partly specified) | > 100 µM | > 100 µM | > 100 µM | 7.8 µM | 6.2 µM | ≤ 7.8 µM | – | – | 38 µM | 20 µM | – | – | – | – | – | > 100 µM | > 100 µM
CC(=O)N[C@H]1[C@H](O[C@@H]2c3ccc(c(Cl)c3)Oc3cc4cc(c3O)Oc3ccc(cc3Cl)C[C@H]3NC(=O)[C@H](NS(=O)(=O)c5cccc6c(N(C)C)cccc56)c5ccc(O)c(c5)Oc5cc(O)cc(c5)[C@H](NC3=O)C(=O)N[C@H]4C(O)N[C@H]3C(=O)N[C@H]2C(=O)N[C@@H](C(=O)O)c2cc(O)cc(O)c2-c2cc3ccc2O)O[C@H](CO)[C@@H](O)[C@@H]1O (stereo partly specified) | 4.9 µM | 7 µM | 6.3 µM | 5.9 µM | 8.3 µM | 2.3 µM | 6.7 µM | 5.3 µM | 52 µM | 20 µM | > 100 µM | ≥ 4 µM | – | – | – | – | –
CCCCOCc1cn(CCOCCOCCOCCOCc2cn([C@H]3C(=O)N[C@@H]4Cc5ccc(c(Cl)c5)Oc5cc6cc(c5O)Oc5ccc(cc5Cl)[C@@H](O[C@@H]5O[C@H](CO)[C@@H](O)[C@H](O)[C@H]5NC(C)=O)[C@H]5NC(=O)[C@H](NC(O)[C@@H]6NC(=O)[C@@H](NC4=O)c4cc(O)cc(c4)Oc4cc3ccc4O)c3ccc(O)c(c3)-c3c(O)cc(O)cc3[C@H](C(=O)O)NC5=O)nn2)nn1 (stereo partly specified) | > 100 µM | 51 µM | > 100 µM | 47 µM | > 100 µM | 31 µM | > 100 µM | 28 µM | > 100 µM | 100 µM | ≥ 100 µM | ≥ 100 µM | – | – | – | – | –
